# In the library only some 1.3% were active in any assay of this set; here they are far more common.
# PAD4 FP inh: human PAD4 inhibitors, primary screen, biochemical, fluorescence polarization, 1536-well format | AID 485272, 2010 | inhibition, % at 6.36 µM | 330,000 tested, 0.41% active | recombinant PAD4, RCA probe fluorescence polarization | Protein-arginine deiminase type-4 (Homo sapiens), Q9UM07;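 active = percent inhibition above a cutoff equal to the mean of all tested compounds plus 3 SD, cut at about 15% in these data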;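 also: 0% = PAD4 with RCA probe and DMSO and 100% = probe without PAD4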
# PME-1 inh: PME-1 inhibitors via competitive probe labeling, primary screen, biochemical, fluorescence polarization, FP-Rh probe, HTS; AID 2130, 2009; 320,000 tested, 0.53% active; recombinant PME-1; inhibition, % at 5.9 µM;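 active = inhibition above the campaign mean of all compounds plus 3 SD, cut at about 26% in these data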;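 also: competitive labeling of PME-1 active site by serine hydrolase directed probe; 0% = PME-1 with DMSO and 100% = wells lacking PME-1 enzyme; inhibitors block probe labeling so polarization falls and inhibition rises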
# Target sequence (Q9Y570 whole entry, looked up): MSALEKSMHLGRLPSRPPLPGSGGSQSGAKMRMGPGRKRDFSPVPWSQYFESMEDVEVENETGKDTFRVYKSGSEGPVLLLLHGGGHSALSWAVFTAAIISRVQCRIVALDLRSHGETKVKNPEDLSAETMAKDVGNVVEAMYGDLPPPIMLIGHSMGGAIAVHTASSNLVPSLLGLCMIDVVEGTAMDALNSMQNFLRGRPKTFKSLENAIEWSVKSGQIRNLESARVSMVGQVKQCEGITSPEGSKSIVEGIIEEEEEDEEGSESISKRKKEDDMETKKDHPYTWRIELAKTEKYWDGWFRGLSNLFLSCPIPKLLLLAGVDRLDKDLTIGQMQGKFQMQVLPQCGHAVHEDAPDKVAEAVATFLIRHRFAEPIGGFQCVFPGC
# LYPLA1 inh: LYPLA1 inhibitors, primary screen, counter-screen for PME1 inhibitor project, biochemical, fluorescence polarization, FP-Rh probe ABPP; 320,000 tested, 0.16% active; AID 2174, 2009; Acyl-protein thioesterase 1 (Homo sapiens), O75608; recombinant LYPLA1; inhibition, % at 5.9 µM;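 active = inhibition above the mean of all tested compounds plus 3 SD, set per campaign, cut at about 14% in these data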;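 also: inhibitors block serine hydrolase probe labeling of LYPLA1 so polarization falls; 0% = enzyme with DMSO and 100% = wells lacking LYPLA1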
# RBBP9 inhibitor: human RBBP9 inhibitors, primary screen, biochemical, fluorescence polarization, FP-Rh probe, HTS | inhibition, % at 7.94 µM | AID 1515, 2009 | 220,000 tested, 0.2% active | recombinant RBBP9 | Serine hydrolase RBBP9 (Homo sapiens), O75884;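 active = inhibition above the campaign mean of all tested compounds plus 3 SD, cut at about 14% in these data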;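 also: plate controls were DMSO wells with RBBP9 for no effect and wells lacking RBBP9 protein for full effect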
#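 Test system: recombinant human RBBP9. Quantity: 2.5 µM RBBP9 dispensing solution, before mixing. Detection: FP readout at 525/598 nm. Reagent: Serine-hydrolase probe FP-Rh, 375 nM pre-mixing. Measure: % inhibition. Control set: DMSO-treated enzyme wells and wells lacking RBBP9. Buffer or medium: Tris-NaCl-Pluronic buffer, pH 8.0. Times: preincubation 30 min plus labeling 45 min at 25 °C.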
# Fam108B counter: mouse Fam108B serine hydrolase inhibitors, primary screen, counter-screen for RBBP9 inhibitor project, biochemical, fluorescence polarization | 300,000 tested, 0.33% active | inhibition, % at 9.51 µM | recombinant Fam108B, FP-Rh probe fluorescence polarization | AID 1947, 2009;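 active = inhibition above the screen mean inhibition plus 3 SD, computed separately per campaign, cut at about 18% in these data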;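 also: inhibitors lower polarization as less probe binds the enzyme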
# LYPLA2 inh: LYPLA2 inhibitors, primary screen, counter-screen for PME1 inhibitor project, biochemical, fluorescence polarization, FP-Rh probe ABPP; Acyl-protein thioesterase 2 (Homo sapiens), O95372; recombinant LYPLA2; inhibition, % at 5.9 µM; 320,000 tested, 0.38% active; AID 2177, 2009;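 active = inhibition above the screen-wide mean plus 3 SD, limit set per campaign, cut at about 26% in these data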;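 also: 0% = LYPLA2 with DMSO and 100% = wells lacking LYPLA2 enzyme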
# Target sequence (O95372 whole entry, looked up): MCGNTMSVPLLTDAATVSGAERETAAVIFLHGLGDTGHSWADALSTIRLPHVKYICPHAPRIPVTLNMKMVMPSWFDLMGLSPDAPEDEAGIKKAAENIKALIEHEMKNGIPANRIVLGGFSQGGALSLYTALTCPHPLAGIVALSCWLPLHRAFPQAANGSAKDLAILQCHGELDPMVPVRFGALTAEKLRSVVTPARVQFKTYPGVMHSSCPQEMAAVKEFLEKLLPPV
# PAD4 confirm: human PAD4 inhibitors, confirmation, biochemical, fluorescence polarization. recombinant PAD4, RCA probe fluorescence polarization. 1,200 tested, 28% active. inhibition, % at 6.36 µM. shares compounds with PAD4 FP inh. AID 488796, 2010;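 active = mean inhibition across replicates above the hit cutoff set by the earlier primary screen, cut at about 15% in these data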;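 also: inhibitors block active-site labeling by the probe so polarization falls; 0% = PAD4 with probe and DMSO and 100% = probe without PAD4 enzyme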
# * = called active by the depositor; x = not tested or not shown.
SMILES,PAD4 FP inh,PME-1 inh,LYPLA1 inh,RBBP9 inhibitor,Fam108B counter,LYPLA2 inh,PAD4 confirm
CN1CCN(C(=O)C2CCCN(S(=O)(=O)c3ccc(Cl)cc3)C2)CC1 (configuration not stated),-1,2,2,x,1,4,x
O=C(COc1ccc(Cl)cc1)NNC(=O)c1ccc2c(=O)n3c(nc2c1)CCC3,4,1,-4,x,1,-2,x
Cc1cc2ncn(-c3ncccc3[N+](=O)[O-])c2cc1C,87*,7,0,x,-2,5,-1
CN(C(=O)CN(c1ccccc1)S(=O)(=O)c1ccc(F)cc1)C1CCS(=O)(=O)C1 (configuration not stated),5,2,6,-6,-3,3,x
CCN1C(=O)[C@@H]2C(C(=O)c3cnccn3)=NN[C@@H]2C1=O,20*,-3,0,-3,3,-5,-7
CCn1c(-c2cc(Br)cc(OC)c2O)nc2cc(S(=O)(=O)N(C)C)ccc21,18*,8,-1,-5,-2,-3,22*
COC(=O)c1[nH]c(=O)c2ccccc2c1OCc1ccccc1,-3,-2,-2,-5,0,-5,x
S=C1CCC(c2ccc(Br)cc2)=NN1c1ccccc1,1,-15,-4,-9,1,-3,x
NNC(=S)NCc1ccccc1,-6,-1,2,-7,2,0,x
CC(C)CCc1noc(CN(CC2CCC2)CC2CCCO2)n1 (configuration not stated),1,0,-3,-3,0,-4,x
O=C(NCCO)c1ccc2nc(-c3ccco3)c(-c3ccco3)nc2c1,30*,0,1,-1,14,1,-5
CC(=O)OCn1ncc(N2CCOCC2)c(Br)c1=O,2,0,-2,x,-6,5,x
COC(=O)c1ccccc1NC(=O)CSc1nc(O)c(-c2ccccc2)c(=O)[nH]1,17*,0,2,-2,4,4,17*
CC(C(Sc1ccccc1N)c1ccccc1)[N+](=O)[O-] (configuration not stated),18*,8,3,-7,-1,3,15*
O=C(Cn1cc(C(F)(F)F)ccc1=O)NCCc1ccc(Cl)cc1Cl,2,3,1,-11,0,-3,x
Cc1ccc(-c2nc3sc(C#N)c(N)n3c(=O)c2C#N)cc1,62*,-8,-5,0,-10,-4,-4
Nc1ccc(-c2c3ccc(=O)cc-3oc3cc(O)ccc23)c(C(=O)O)c1,21*,3,7,x,x,2,15
Clc1ccc2c(NCc3ccccn3)ccnc2c1,7,-8,2,x,6,11,x
Cc1cc(C)c2oc(C(=O)N3CCN(C)CC3)cc(=O)c2c1,-2,1,8,x,-3,0,x
O=C(c1cc(-c2cccs2)on1)N1CCN(c2ccccc2)CC1,-2,2,2,-7,3,22,x
CC1(OC(=O)C2CCCC2)C(=O)C=C2C=C(c3ccsc3)N(CCc3ccccn3)C=C2C1=O (configuration not stated),19*,6,2,x,2,0,-5
CCCNC(=O)c1onc(CSc2ccc(F)cc2)c1C(=O)NCC1CC1,2,-6,0,x,3,1,x
Cn1c(SCC(=O)Nc2ccc(Br)cn2)nnc1C1CC1,156*,5,0,x,0,0,23*
O=Cc1ccc(Sc2nnc(-c3ccccc3)o2)c([N+](=O)[O-])c1,24*,-1,3,-11,6,8,24*
Cc1ccc(C(=O)N2CCN(S(=O)(=O)c3ccccc3)CC2)s1,-1,2,-2,x,1,2,x
SMILES,PAD4 FP inh,PME-1 inh,LYPLA1 inh,RBBP9 inhibitor,Fam108B counter,LYPLA2 inh,PAD4 confirm
CCCCOc1ccccc1NC(=O)CC1Nc2ccccc2NC1=O (configuration not stated),23*,11,-6,x,-8,-3,-4
CCOC(=O)N1CCN(C(=O)c2cccc(S(=O)(=O)Nc3ccccc3Cl)c2)CC1,1,5,-1,x,x,2,x
CCOC(=O)c1cc(C)sc1NC(=O)CSC1=NCCS1,15*,5,3,x,-5,6,19*
CC(C)c1ccc(/C=N/n2nnnc2Nc2ccccc2)cc1,15*,16,10,-7,3,17,6
Cc1ccc2nc(NC(=O)CSc3nncc(=O)n3N)sc2c1,19*,-8,-3,-5,-6,-11,8
Oc1cccc(C=NCc2ccccc2)c1O,21*,3,-1,-8,17,6,0
COc1ccc(C2=NNC(=Nc3cc(S(=O)(=O)N(C)C)ccc3C)SC2)c(OC)c1,18*,12,-1,-11,-6,2,12
COc1cc(C(=O)NC2=C(C#N)CCC2)cc(OC)c1OC,-2,-4,-3,-5,-1,-3,x
COc1ccc(-c2ccnc3c(C(=O)O)cnn23)cc1,-5,-2,-2,-4,-2,-7,x
N#Cc1c(NC(=O)c2ccccc2Cl)n(Cc2ccccc2)c2nc3ccccc3nc12,-6,12,-5,-3,12,-6,x
O=C(O)c1cccc(S(=O)(=O)Nc2ccc3oc(=O)sc3c2)c1,36*,0,-2,7,6,-5,13
COC(=O)CSc1nc2[nH]ncc2c(=O)[nH]1,-4,1,0,0,-2,-3,x
N#Cc1c(SCC(=O)Nc2ccc(C(F)(F)F)cc2)sc2c(O)cc(=O)[nH]c12,0,-10,-21,x,0,-20,x
O=C(NCCCN1CCOCC1)c1ccc(Cl)cc1Cl,15*,-4,-1,x,1,-7,1
Cn1ncc2nc[nH]c(=O)c21,19*,-2,0,1,5,-4,6

# High-throughput results deposited in PubChem BioAssay by The Scripps Research Institute Molecular Screening Center.
